Most compounds without a hit are left out; they make up all but 9.4% or so of the library.
Beta apoptosis: beta cell apoptosis inhibition. INS-1E cytokine-induced death, ATP luminescence, 48 h; percent of positive-control rescue, neutral wells zero. protection from apoptosis, % (no concentration beside the values). 300,000 tested, 0.8% active. AID 435005;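 active = Every replicate reaches about 75%, or at least half do and their mean reaches it too, limit read from the data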;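 also: higher means more ATP so stronger rescue from cytokine killing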
T cruzi repl: blocks replication of Trypanosoma cruzi; inhibition, % (concentration not given with the values); T. cruzi beta-gal in NIH3T3, luminescence, 90 h; 300,000 tested, 1.4% active;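 active = mean inhibition across valid replicates above about 55%, limit read from the data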;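 also: signal also drops with host cell toxicity which is not excluded here; higher percent means less beta-gal luminescence so fewer parasites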
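assay system = mouse NIH/3T3 fibroblasts infected with β-gal-expressing T. cruzi Tulahuen C4 | input = 5,000 NIH/3T3 host cells per well | buffer or medium = DMEM plus 2% FBS | timing = 3 h host attachment, then at least 90 h co-culture | measured by = GalScreen luminescence, 60 min | evaluation = luminescence reflecting intracellular parasite burden, expressed as percent inhibition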
Mdm2-MdmX inh: disrupts the human Mdm2-MdmX interaction. O15151+Q00987. SaOS-2 split-luciferase Mdm2/MdmX complementation, luminescence. inhibition, % at 8 µM. 330,000 tested, 3% active. AID 485346;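 active = inhibition of at least 50% at 8 µM in the primary screen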
Target sequence (O15151 whole entry, looked up): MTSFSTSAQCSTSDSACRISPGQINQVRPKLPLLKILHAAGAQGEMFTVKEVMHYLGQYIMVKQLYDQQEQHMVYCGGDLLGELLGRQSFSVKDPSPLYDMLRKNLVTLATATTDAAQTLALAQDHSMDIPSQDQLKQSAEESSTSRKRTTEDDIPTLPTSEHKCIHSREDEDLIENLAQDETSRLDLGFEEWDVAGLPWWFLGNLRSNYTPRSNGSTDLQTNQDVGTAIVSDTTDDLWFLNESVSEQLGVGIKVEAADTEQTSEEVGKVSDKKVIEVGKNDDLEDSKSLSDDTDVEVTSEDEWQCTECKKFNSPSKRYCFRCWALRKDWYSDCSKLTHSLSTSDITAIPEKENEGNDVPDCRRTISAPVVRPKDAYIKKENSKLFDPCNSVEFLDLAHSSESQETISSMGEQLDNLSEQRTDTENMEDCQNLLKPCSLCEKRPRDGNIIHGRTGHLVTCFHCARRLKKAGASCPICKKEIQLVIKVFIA
Target sequence (Q00987 whole entry, looked up): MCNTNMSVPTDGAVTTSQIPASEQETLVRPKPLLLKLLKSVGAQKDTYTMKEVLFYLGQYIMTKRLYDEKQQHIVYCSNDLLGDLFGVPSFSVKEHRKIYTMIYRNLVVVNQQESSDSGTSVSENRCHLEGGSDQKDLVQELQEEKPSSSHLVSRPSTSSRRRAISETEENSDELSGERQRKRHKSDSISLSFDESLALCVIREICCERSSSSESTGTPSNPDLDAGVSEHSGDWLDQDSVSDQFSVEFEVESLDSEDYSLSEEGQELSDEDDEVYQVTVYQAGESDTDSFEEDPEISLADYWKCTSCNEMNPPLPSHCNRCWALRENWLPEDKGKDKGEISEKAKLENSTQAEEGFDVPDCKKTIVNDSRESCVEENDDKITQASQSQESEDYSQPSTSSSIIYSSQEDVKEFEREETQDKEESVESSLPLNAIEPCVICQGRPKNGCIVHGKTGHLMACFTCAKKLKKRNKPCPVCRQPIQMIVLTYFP
SKKanGAS inh: inhibitors of SKKanGAS S. pyogenes growth in kanamycin (SK-promoter or general growth effect); inhibition, % at 7.5 µM; BacTiter-Glo, 6 h; 300,000 tested, 1.3% active;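 active = mean replicate score, as percent of positive control median, at least 50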;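 also: strain carries kanamycin resistance gene driven by streptokinase promoter and grows in 40 µg/ml kanamycin; loss of luminescence reflects streptokinase promoter inhibition or plain growth inhibition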
CSC inhib: blocks cancer stem cells; 300,000 tested, 1.1% active; inhibition, % at 7.5 µM; cancer stem cell-like cells viability, luminescence; in the data active = inhibition above about 75%; tested in HMLE shEcad cells
Lmaj promast: inhibitors of Leishmania major promastigote growth. Leishmania major promastigotes, resazurin fluorescence viability. inhibition, % at 10 µM. 200,000 tested, 9% active; in the data active = inhibition above about 50%;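 also: promastigotes grown with compound for 44 hours at 28 °C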
Hits are given with their value; 0 = inactive; - = no result given.

SMILES	Beta apoptosis	T cruzi repl	Mdm2-MdmX inh	SKKanGAS inh	CSC inhib	Lmaj promast
CCCNC(=O)c1ccc(CN2CCc3ccccc3C2)cc1	0	0	0	0	0	56
COc1cccc(Oc2ccc(S(=O)(=O)N3CCCC3)cc2[N+](=O)[O-])c1	0	0	0	0	-	-
Cc1ccc(/C=C/C(=O)NC(=S)Nc2ccc(S(=O)(=O)Nc3cc(C)on3)cc2)cc1	0	0	0	52.4	0	-
OCC1(CCCc2ccccc2)CCN(Cc2cc(F)ccc2F)CC1	0	0	0	0	0	83
Cc1cc(OC(C)C)nc(NCc2ccccc2)n1	0	0	0	0	0	0
CC1Cc2ccccc2N1C1=NS(=O)(=O)c2ccccc21 (stereo not given)	0	0	0	0	0	0
C/C(=N\NC(=O)c1cccnc1)c1ccccc1	0	0	0	0	0	-
COC(=O)CCN(C(=O)c1cc([N+](=O)[O-])cc([N+](=O)[O-])c1)c1ccccn1	0	65.2	0	0	0	0
Nc1nonc1-c1nc2ccccc2n1CC(=O)NC1CCCC1	0	0	0	0	0	0
CN(C)S(=O)(=O)c1cccc(N=C2SCCN2Cc2ccccc2)c1	0	0	0	0	0	-
CCCn1c(=O)c2ccccc2n2c(Sc3nnnn3-c3ccccc3)nnc12	0	0	0	0	0	0
O=C(Nc1ccccn1)c1ccc(S(=O)(=O)N2CCCCCC2)cc1	0	0	0	0	0	-
CCN(CC)S(=O)(=O)c1ccc(N/N=C/c2ccc(O)cc2)nc1	0	0	0	0	-	0
Cc1ccc(C(C)C)c(OCCCN(C)Cc2ccccc2)c1	0	0	0	0	0	96.3
CCn1cc(C(=O)NCc2ccco2)c(=O)c2cc(S(=O)(=O)N3CCc4ccccc4C3)ccc21	0	55.7	0	0	0	97.4
C/C(=N\Nc1ccc2nncn2n1)c1ccco1	0	0	0	0	0	-
C=CCn1c(=N)n(CC(=O)c2ccc(Cl)cc2)c2ccccc21	0	0	0	0	0	-
O=C(N1CCOCC1)N1CCC(c2nc(-c3ccc(S(=O)(=O)N4CCOCC4)cc3)no2)CC1	0	0	0	0	0	0
COC(=O)c1cccc(NC(=O)NC2CCCN2S(=O)(=O)c2ccc(Cl)cc2)c1 (stereo not given)	-	0	-	0	-	76
Cc1ccc(S(=O)(=O)N2CCC(C(=O)NCc3ccccc3Cl)CC2)cc1	0	0	0	0	0	73
CCCCCc1cc(O)c2c(C)cc(=O)oc2c1	130.0	0	0	0	0	0
Nc1nc(SCc2ccc(Cl)cc2Cl)n[nH]1	-	0	0	0	0	0
NNc1ccc(Cc2ccc(Cl)cc2Cl)nn1	0	0	0	0	0	91
CCn1c2ccccc2c2cc(NC(=O)COC(=O)c3cccc(S(=O)(=O)NC)c3)ccc21	0	0	0	0	0	65.6
COc1ccccc1C(=O)NNC(=O)C(=O)Nc1ccc(C)c(Cl)c1	0	0	0	98.1	-	-
SMILES	Beta apoptosis	T cruzi repl	Mdm2-MdmX inh	SKKanGAS inh	CSC inhib	Lmaj promast
O=C(/C=C/c1ccc(Br)cc1)c1ccc(NC(=O)c2ccco2)cc1	0	0	0	0	0	88.3
COc1ccc(NS(=O)(=O)c2ccc3nc(COc4cccc5ccccc45)[nH]c3c2)cc1	0	0	0	70.8	80.1	95.2
CNC(=S)N/N=C/c1cc(Br)c(OCc2ccncc2)c(OC)c1	0	0	0	0	0	-
COc1ccc(C(=O)/C=C/C(=O)N(CC(=O)NC2CCCCC2)Cc2ccc(F)cc2)c(O)c1	-	58.8	-	0	-	0
Cc1ccc(CSCC2Nc3ccc(C(=O)N4CCN(c5cccc(C)c5)C(C)C4)cc3NC2=O)cc1 (stereo not given)	0	0	0	0	0	-
CCC(NC(=O)c1ccccc1NC(=O)c1ccccc1)C(=O)OC (stereo not given)	0	0	0	0	0	0
CCOc1ccccc1OCCC(=O)OCC(=O)Nc1c(C)cc(C)cc1C	0	0	0	0	0	-
COc1ccc(OCC(=O)Nc2ccc3c(c2)nc(CCN2CCOCC2)n3C)cc1	0	0	0	0	0	52.1
O=C(N/N=C/c1ccc([N+](=O)[O-])cc1)c1cccnc1	0	0	0	0	0	-
O=C(NC(=O)N1CCCCCC1)c1ccc(Cl)cc1	0	0	0	0	0	-
CNc1nc(C)nc(-n2nc(C)cc2C)n1	0	0	0	0	0	0
Cn1nc(CC(=O)NC2CCCCCCCCCCC2)c2ccccc2c1=O	0	0	0	0	0	0
Fc1cccc(Cc2noc(CN3CCCN(C4Cc5ccccc5C4)CC3)n2)c1	0	56.5	0	0	0	87.9
OCC1(Cc2ccccc2)CCN(CCCC2CCCC2)CC1	0	0	0	0	0	95.5
COc1ccc(/C=C/C(=O)c2ccc(Cl)s2)cc1O	0	0	0	0	0	91.6
CC1=C(CC(=O)c2ccccc2)C(=O)c2ccccc2C1=O	98.0	0	0	0	0	94.0
COc1ccc(CNc2nc3ccccc3n2CCN2CCCCC2)c(OC)c1	0	0	0	0	0	92.2
Cc1cc(C)c(NC(=O)c2ccc(CN3CCc4ccccc4C3)cc2)c(C)c1	0	0	0	0	0	73
Nc1nnnn1/N=C/C=C/c1ccccc1	0	0	0	0	0	0
CN1CCN(CCC(=O)N2c3ccccc3Sc3ccc(Cl)cc32)CC1	0	0	0	0	0	101
CN(CCOc1ccccc1)CC(=O)Nc1ccc(Cl)c(S(=O)(=O)N(C)C)c1	0	66.6	0	0	0	0
OCC1(CCc2ccccc2)CCN(Cc2cc(F)ccc2-n2cccn2)CC1	0	0	0	0	0	0
O=C(Nc1nnc(-c2ccco2)o1)c1ccc2ccccc2c1	-	0	0	91.8	0	68.9
O=c1[nH]c(=O)n(-c2ccccc2)c2c1C(C(F)(F)F)(C(F)(F)F)N=C(CCC1CCCCC1)N2	0	0	0	0	0	55
O=c1c2ccccc2nc2n1CC/C2=C/N1CCN(c2cccc(C(F)(F)F)c2)CC1	0	0	0	0	0	55
SMILES	Beta apoptosis	T cruzi repl	Mdm2-MdmX inh	SKKanGAS inh	CSC inhib	Lmaj promast
COc1ccc(C(CCN)c2ccc3c(c2)OCO3)cc1 (stereo not given)	0	60	0	0	0	-
CC(C)C(NC(=O)Cc1ccccc1[N+](=O)[O-])C(C)C	0	0	0	0	0	0
O=C(O)c1sc2cc(C(F)(F)F)cnc2c1-c1ccccc1	-	0	0	0	0	0
COc1ccccc1C(C#N)c1cccc(Cl)n1 (stereo not given)	0	0	0	0	0	-
CCc1cc(=O)oc2c(CN3CCN(C)CC3)c(O)ccc12	0	0	0	0	0	-
CC1Cc2cc(S(=O)(=O)N3CCC(C(=O)N(C)Cc4ccco4)CC3)ccc2N1C(=O)C1CCC1 (stereo not given)	0	0	0	0	0	-

Screens deposited in PubChem BioAssay by several laboratories.
